Laboratory results published in ChEMBL document CHEMBL1641414, “Synthesis and pharmacological evaluation of 4-(3,4-dichlorophenyl)-N-methyl-1,2,3,4-tetrahydronaphthalenyl amines as triple reuptake inhibitors” (Bioorg Med Chem, 2011).
pIC50: −log10 of the molar value.

Legend:
[1] = target: Sodium-dependent noradrenaline transporter (Homo sapiens, UniProt P23975); experiment: Inhibition of [3H]norepinephrine reuptake at human NET expressed in MDCK cells by scintillation counting; format: cell-based
Sodium-dependent noradrenaline transporter, sequence (P23975 whole entry): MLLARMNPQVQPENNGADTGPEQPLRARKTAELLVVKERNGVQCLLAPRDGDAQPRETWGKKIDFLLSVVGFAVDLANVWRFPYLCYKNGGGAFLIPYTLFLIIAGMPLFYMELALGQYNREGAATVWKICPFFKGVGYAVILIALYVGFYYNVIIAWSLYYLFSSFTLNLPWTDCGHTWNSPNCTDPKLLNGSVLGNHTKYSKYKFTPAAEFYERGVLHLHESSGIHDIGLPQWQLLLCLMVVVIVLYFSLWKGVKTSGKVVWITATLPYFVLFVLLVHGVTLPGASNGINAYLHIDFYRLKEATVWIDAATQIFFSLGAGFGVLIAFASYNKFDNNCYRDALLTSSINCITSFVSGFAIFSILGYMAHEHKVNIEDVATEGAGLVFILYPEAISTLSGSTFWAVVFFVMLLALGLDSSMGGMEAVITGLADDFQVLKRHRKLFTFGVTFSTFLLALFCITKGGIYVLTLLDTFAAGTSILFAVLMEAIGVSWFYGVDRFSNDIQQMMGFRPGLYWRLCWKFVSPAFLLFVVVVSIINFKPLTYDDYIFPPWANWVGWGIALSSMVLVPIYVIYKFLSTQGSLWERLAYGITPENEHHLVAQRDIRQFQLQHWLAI

[2] = Half life in mouse liver microsome; format: ADME; conditions: liver microsomes
In short: (§1)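 Microsomal stability and CYP inhibition were run by a contract laboratory under its standard protocols. Stability was measured in human and mouse liver microsomes and reported as t1/2 in min. Midazolam was the reference substrate for CYP3A4.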

[3] = Half life in human liver microsome; format: ADME; conditions: liver microsomes; in short: as §1
Cytochrome P450 2D6 = Cytochrome P450 2D6 (Homo sapiens, UniProt P10635); experiment: Inhibition of CYP2D6; format: ADME; in short: as §1
Cytochrome P450 2D6, sequence (P10635 whole entry): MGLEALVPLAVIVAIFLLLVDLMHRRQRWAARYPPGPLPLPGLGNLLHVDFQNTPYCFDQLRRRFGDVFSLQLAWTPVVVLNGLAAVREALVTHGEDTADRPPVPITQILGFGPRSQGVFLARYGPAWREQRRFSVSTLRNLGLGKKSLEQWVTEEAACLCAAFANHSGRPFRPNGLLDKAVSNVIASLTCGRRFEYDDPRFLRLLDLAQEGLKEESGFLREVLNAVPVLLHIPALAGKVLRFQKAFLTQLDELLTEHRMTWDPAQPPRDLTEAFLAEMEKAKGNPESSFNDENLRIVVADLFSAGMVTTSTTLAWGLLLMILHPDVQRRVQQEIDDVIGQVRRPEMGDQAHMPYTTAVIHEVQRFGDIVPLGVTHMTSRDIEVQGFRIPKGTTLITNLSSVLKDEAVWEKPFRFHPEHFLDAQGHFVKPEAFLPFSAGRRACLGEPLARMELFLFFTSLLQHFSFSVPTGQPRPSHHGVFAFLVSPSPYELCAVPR

Cytochrome P450 2C9 = Cytochrome P450 2C9 (Homo sapiens, UniProt P11712); experiment: Inhibition of CYP2C9; format: ADME; in short: as §1
Cytochrome P450 2C9, sequence (P11712 whole entry): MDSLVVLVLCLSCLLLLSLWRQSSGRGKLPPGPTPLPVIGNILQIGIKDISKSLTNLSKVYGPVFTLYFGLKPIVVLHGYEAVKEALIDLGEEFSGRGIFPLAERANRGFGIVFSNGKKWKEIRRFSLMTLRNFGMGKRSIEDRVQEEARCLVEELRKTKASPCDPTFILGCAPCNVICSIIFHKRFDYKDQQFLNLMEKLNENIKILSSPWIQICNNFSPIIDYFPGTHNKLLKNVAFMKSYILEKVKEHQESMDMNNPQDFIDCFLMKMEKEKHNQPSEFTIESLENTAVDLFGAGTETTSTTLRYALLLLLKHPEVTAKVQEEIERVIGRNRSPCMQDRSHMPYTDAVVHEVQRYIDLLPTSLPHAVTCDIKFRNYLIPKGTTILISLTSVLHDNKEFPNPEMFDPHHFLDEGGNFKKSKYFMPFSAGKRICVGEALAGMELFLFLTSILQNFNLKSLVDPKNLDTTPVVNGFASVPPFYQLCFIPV

[4] = target: Sodium-dependent dopamine transporter (Homo sapiens, UniProt Q01959); experiment: Inhibition of [3H]dopamine reuptake at human DAT expressed in CHOK1 cells by scintillation counting; format: cell-based, CHO-K1
Sodium-dependent dopamine transporter, sequence (Q01959 whole entry): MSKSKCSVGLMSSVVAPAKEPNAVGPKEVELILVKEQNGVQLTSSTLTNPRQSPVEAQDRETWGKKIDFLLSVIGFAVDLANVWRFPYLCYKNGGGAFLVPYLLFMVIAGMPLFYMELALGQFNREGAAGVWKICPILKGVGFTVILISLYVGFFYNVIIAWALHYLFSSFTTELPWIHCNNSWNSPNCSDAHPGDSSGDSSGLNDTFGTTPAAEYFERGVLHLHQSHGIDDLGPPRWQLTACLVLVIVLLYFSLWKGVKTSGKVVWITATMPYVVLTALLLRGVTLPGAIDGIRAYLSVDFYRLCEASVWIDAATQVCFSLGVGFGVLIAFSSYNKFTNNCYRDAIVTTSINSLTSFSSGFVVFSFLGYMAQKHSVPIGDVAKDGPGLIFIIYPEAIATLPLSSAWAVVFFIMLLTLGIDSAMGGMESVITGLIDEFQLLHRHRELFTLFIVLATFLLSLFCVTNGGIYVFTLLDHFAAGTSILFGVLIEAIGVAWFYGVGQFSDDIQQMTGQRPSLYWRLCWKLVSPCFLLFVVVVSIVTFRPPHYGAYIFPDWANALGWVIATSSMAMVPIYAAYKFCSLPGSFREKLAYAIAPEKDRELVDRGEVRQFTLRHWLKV

Cytochrome P450 2C19 = Cytochrome P450 2C19 (Homo sapiens, UniProt P33261); experiment: Inhibition of CYP2C19; format: ADME
Cytochrome P450 2C19, sequence (P33261 whole entry): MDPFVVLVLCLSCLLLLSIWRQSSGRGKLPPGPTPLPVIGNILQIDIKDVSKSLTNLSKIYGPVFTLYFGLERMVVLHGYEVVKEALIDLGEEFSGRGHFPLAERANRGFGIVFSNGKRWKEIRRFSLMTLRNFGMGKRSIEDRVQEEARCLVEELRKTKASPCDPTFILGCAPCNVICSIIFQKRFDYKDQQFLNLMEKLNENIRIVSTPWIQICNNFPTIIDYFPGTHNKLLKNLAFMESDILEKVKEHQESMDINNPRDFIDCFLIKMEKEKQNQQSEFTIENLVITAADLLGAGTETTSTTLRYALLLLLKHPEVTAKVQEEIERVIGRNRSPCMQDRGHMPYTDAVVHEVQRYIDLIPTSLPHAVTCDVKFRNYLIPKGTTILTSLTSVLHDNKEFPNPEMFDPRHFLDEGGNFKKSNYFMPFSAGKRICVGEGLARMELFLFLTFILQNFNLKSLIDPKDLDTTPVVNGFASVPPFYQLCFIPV

Cytochrome P450 3A4 = Cytochrome P450 3A4 (Homo sapiens, UniProt P08684); experiment: Inhibition of CYP3A4; format: ADME; in short: as §1
Cytochrome P450 3A4, sequence (P08684 whole entry): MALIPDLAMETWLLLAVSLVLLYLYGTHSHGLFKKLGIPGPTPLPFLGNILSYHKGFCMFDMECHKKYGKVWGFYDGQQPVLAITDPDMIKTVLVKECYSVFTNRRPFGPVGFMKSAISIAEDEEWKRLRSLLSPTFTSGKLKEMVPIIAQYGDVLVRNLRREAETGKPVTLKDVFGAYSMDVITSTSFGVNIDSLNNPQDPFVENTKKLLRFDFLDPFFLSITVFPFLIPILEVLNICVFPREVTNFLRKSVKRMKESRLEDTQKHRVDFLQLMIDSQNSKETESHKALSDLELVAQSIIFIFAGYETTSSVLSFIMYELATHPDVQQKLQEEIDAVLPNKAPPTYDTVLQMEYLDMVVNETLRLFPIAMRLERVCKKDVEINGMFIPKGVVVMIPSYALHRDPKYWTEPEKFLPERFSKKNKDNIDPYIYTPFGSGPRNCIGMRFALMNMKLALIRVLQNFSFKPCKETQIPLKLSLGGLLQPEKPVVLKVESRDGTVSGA

Mus musculus [5] = experiment: Neurotoxicity in mouse assessed as effect on locomotor activity at 3 to 30 mg/kg, po; format: toxicity, organism-based; set-up: dose 3-30 mg/kg, route oral; conditions: in vivo
In short: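 Mice pretreated orally with vehicle or compound, returned to the home cage, then placed individually in locomotor cages with infrared photocell beams. Horizontal and vertical activity monitored in 5 min intervals for up to 60 min; the first 5 min were assessed at 10 and 30 mg/kg. One-way ANOVA, p <0.05.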

[6] = Drug level in mouse whole brain at 30 mg/kg, po after 120 mins; format: ADME, organism-based; set-up: dose 30 mg/kg, route oral; conditions: in vivo, 2 h
In short: (§2)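 Male mice given the HCl salt orally at 3, 10 or 30 mg/kg. Plasma and whole brain were sampled from the tail suspension test animals after the 120 min pretreatment. Levels reported as ng/mL for plasma and ng/g for brain.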

Mus musculus [7] = experiment: Antidepressant activity in mouse assessed as decrease in immobility at 30 mg/kg, po after 120 mins by tail suspension test; format: functional; conditions: 2 h
In short: (§3)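 Male mice (10–12 per group) dosed orally once, 120 min pretreatment, then suspended by the tail. Immobility recorded automatically for 5 min, scored blind, compared with a vehicle group. One-way ANOVA with post-hoc comparisons, p <0.05 taken as significant.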

Mus musculus [8] = experiment: Antidepressant activity in mouse assessed as decrease in immobility at 100 mg/kg, po after 120 mins by tail suspension test; format: functional; conditions: 2 h; in short: as §3
Mus musculus [9] = experiment: Antidepressant activity in mouse assessed as decrease in immobility at 10 mg/kg, po after 120 mins by tail suspension test; format: functional; conditions: 2 h; in short: as §3
[10] = Drug level in mouse plasma at 10 mg/kg, po after 120 mins; format: ADME, organism-based; set-up: dose 10 mg/kg, route oral; conditions: read-out: Drug uptake; in short: as §2
Brain = experiment: fCmax in mouse brain at 3 to 30 mg/kg, po after 120 mins; format: ADME, organism-based; set-up: dose 3-30 mg/kg, route oral; conditions: in vivo, 2 h
In short: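 Brain free level estimated from measured brain concentration in the tail suspension test animals, corrected by mouse plasma protein binding.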

Mus musculus [11] = experiment: Antidepressant activity in po dosed mouse assessed as decrease in immobility after 120 mins by tail suspension test; format: functional, organism-based; in short: as §3
[12] = Drug level in mouse whole brain at 3 mg/kg, po after 120 mins; format: ADME, organism-based; set-up: dose 3 mg/kg, route oral; conditions: in vivo, 2 h; in short: as §2
[13] = Drug level in mouse plasma at 3 mg/kg, po after 120 mins; format: ADME, organism-based; set-up: dose 3 mg/kg, route oral; conditions: read-out: Drug uptake; in short: as §2
[14] = Drug level in mouse whole brain at 10 mg/kg, po after 120 mins; format: ADME, organism-based; set-up: dose 10 mg/kg, route oral; conditions: in vivo, 2 h; in short: as §2
[15] = target: Voltage-gated inwardly rectifying potassium channel KCNH2 (Homo sapiens, UniProt Q12809); experiment: Inhibition of human ERG
Voltage-gated inwardly rectifying potassium channel KCNH2, sequence (Q12809 whole entry): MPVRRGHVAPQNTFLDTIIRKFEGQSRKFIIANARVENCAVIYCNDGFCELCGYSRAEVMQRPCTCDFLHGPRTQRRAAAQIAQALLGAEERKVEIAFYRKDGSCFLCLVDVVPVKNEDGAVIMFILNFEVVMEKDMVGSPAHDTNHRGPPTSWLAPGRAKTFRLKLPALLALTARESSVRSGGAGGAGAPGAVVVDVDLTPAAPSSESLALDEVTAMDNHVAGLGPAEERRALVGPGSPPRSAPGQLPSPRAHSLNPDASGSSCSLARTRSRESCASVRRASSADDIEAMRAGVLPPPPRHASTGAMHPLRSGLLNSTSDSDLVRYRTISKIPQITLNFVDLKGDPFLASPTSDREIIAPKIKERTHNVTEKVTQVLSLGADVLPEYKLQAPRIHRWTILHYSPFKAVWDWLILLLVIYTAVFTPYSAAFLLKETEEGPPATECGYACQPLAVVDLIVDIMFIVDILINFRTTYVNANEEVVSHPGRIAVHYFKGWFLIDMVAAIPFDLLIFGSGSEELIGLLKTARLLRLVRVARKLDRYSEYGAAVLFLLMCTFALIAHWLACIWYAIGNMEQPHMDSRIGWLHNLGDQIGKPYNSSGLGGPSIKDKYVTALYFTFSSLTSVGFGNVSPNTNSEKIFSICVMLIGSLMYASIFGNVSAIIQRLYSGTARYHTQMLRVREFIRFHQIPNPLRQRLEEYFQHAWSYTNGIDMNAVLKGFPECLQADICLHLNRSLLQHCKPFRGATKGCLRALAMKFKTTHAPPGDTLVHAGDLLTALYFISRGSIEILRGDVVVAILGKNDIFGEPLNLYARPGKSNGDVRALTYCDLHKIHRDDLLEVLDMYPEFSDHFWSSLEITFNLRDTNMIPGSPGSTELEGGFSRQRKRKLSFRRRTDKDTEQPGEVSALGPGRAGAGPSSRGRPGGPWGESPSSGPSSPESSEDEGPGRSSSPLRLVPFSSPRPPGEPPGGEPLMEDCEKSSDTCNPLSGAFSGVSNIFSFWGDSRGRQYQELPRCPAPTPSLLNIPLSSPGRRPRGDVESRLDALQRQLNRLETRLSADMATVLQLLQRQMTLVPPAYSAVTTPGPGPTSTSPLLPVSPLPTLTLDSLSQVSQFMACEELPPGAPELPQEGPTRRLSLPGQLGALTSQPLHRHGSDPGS

[16] = Plasma protein binding in mouse at 3 to 30 mg/kg, po after 120 mins; format: ADME, organism-based; set-up: dose 3-30 mg/kg, route oral; conditions: read-out: PPB
[17] = Drug level in mouse plasma at 30 mg/kg, po after 120 mins; format: ADME, organism-based; set-up: dose 30 mg/kg, route oral; conditions: read-out: Drug uptake; in short: as §2
[18] = Ratio of drug level in whole brain to plasma of mouse at 30 mg/kg, po after 120 mins; format: ADME, organism-based; set-up: dose 30 mg/kg, route oral; conditions: read-out: BPR
In short: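 Male mice were dosed orally once with the HCl salt at 3, 10 and 30 mg/kg, with a 120 min pretreatment before the 5 min tail suspension test. There were 10–12 mice per group. Afterwards, whole brain (ng/g) and plasma (ng/mL) samples were taken from the tested animals to give the brain-to-plasma ratio.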

Row | SMILES | pIC50 [1] | half-life [2] [h] | half-life [3] [h] | pIC50 (Cytochrome P450 2D6) | pIC50 (Cytochrome P450 2C9) | pIC50 [4] | pIC50 (Cytochrome P450 2C19) | pIC50 (Cytochrome P450 3A4) | also measured
1 | CN[C@@H]1CCc2ccccc2[C@H]1c1ccc(Cl)c(Cl)c1 | 5.78 | 0.333 | 1.58 | 7.24 | < 5.00 | 6.67 | – | – | –
2 | CNC[C@H]1Cc2ccccc2[C@@H](c2ccc(Cl)c(Cl)c2)C1 | 6.43 | – | – | – | – | 6.32 | – | – | –
3 | CN[C@H]1Cc2ccccc2[C@H](c2ccc(Cl)c(Cl)c2)C1 | – | > 5 | > 5 | 7.17 | < 4.60 | – | < 4.60 | < 4.60 | –
4 | CN[C@H]1Cc2ccccc2[C@@H](c2ccc(Cl)c(Cl)c2)C1 | – | > 5 | > 5 | 5.56 | < 4.60 | – | 4.99 | 4.77 | Activity (Mus musculus [5]): Non-toxic; Drug uptake [6]: 13571 ng; inhibition in vivo at 30 mg/kg (Mus musculus [7]): 50%; inhibition in vivo at 100 mg/kg (Mus musculus [8]): 30%; inhibition in vivo at 10 mg/kg (Mus musculus [9]): 21%; concentration at 2 h [10]: 164 ng/mL; fCmax (Brain): 440 nM; inhibition (Mus musculus [11]): Dose-dependent effect; Drug uptake [12]: 2830 ng; concentration at 2 h [13]: 96 ng/mL; Drug uptake [14]: 6021 ng; pIC50 [15]: 5.80; fraction unbound at 2 h [16]: 0.01; concentration at 2 h [17]: 344 ng/mL
5 | CNC[C@@H]1Cc2ccccc2[C@H](c2ccc(Cl)c(Cl)c2)C1 | 6.68 | > 5 | > 5 | 6.81 | < 4.60 | 6.95 | 5.22 | < 4.60 | pIC50 [15]: 5.70
6 | CN[C@H]1CCc2ccccc2[C@@H]1c1ccc(Cl)c(Cl)c1 | 6.12 | 1.68 | 1.77 | 8.10 | < 5.00 | 7.04 | – | – | –
7 | CN(C)[C@@H]1Cc2ccccc2[C@@H](c2ccc(Cl)c(Cl)c2)C1 | 6.76 | – | – | – | – | 6.75 | – | – | –
8 | CN(C)C[C@@H]1Cc2ccccc2[C@H](c2ccc(Cl)c(Cl)c2)C1 (racemic) | 6.25 | – | – | – | – | 6.48 | – | – | –
9 | CN(C)[C@@H]1Cc2ccccc2[C@H](c2ccc(Cl)c(Cl)c2)C1 | 6.79 | – | – | – | – | 6.56 | – | – | –
10 | CNC[C@H]1Cc2ccccc2[C@H](c2ccc(Cl)c(Cl)c2)C1 | – | > 5 | > 5 | 7.39 | < 4.60 | – | 5.11 | 4.70 | pIC50 [15]: 5.79
11 | CNC[C@@H]1Cc2ccccc2[C@@H](c2ccc(Cl)c(Cl)c2)C1 | 6.90 | 1.55 | > 5 | 6.04 | < 4.60 | 6.99 | 5.66 | < 4.60 | –
12 | CN(C)C[C@H]1Cc2ccccc2[C@H](c2ccc(Cl)c(Cl)c2)C1 (mixture of isomers) | 6.51 | – | – | – | – | 6.47 | – | – | –
13 | CN[C@@H]1CCc2ccccc2[C@@H]1c1ccc(Cl)c(Cl)c1 | 6.95 | 0.917 | 0.917 | 7.48 | 5.12 | 6.25 | – | – | –
14 | NCC[C@H]1Cc2ccccc2[C@@H](c2ccc(Cl)c(Cl)c2)C1 | – | > 5 | > 5 | 4.86 | < 4.60 | 7.30 | 5.79 | < 4.60 | pIC50 [15]: 5.82
15 | CN[C@H]1CC[C@@H](c2ccc(Cl)c(Cl)c2)c2ccccc21 [SERTRALINE] | – | – | > 2 | 5.85 | < 5.00 | – | 6.51 | – | –
16 | CN[C@H]1CCc2ccccc2[C@H]1c1ccc(Cl)c(Cl)c1 | 5.14 | 0.1 | 0.917 | 6.31 | < 5.00 | 5.79 | – | – | –
17 | CN[C@@H]1Cc2ccccc2[C@@H](c2ccc(Cl)c(Cl)c2)C1 | – | 2 | > 5 | 5.94 | < 4.60 | 7.21 | 5.28 | < 4.60 | pIC50 [15]: 5.63
18 | CNCCCN1c2ccccc2CCc2ccccc21 [DESIPRAMINE] | – | – | – | – | – | – | – | – | Kp at 2 h [18]: 40
19 | CN(C)[C@H]1Cc2ccccc2[C@@H](c2ccc(Cl)c(Cl)c2)C1 | 7.01 | – | – | – | – | 6.50 | – | – | –
20 | N[C@H]1Cc2ccccc2[C@@H](c2ccc(Cl)c(Cl)c2)C1 | 6.76 | – | – | – | – | 6.76 | – | – | –
21 | N[C@@H]1Cc2ccccc2[C@H](c2ccc(Cl)c(Cl)c2)C1 | 6.07 | – | – | – | – | 6.05 | – | – | –
22 | NCC[C@@H]1Cc2ccccc2[C@H](c2ccc(Cl)c(Cl)c2)C1 | – | > 5 | > 5 | 6.58 | < 4.60 | 7.49 | 5.42 | < 4.60 | pIC50 [15]: 4.88
23 | N[C@@H]1Cc2ccccc2[C@@H](c2ccc(Cl)c(Cl)c2)C1 | 6.14 | – | – | – | – | 6.39 | – | – | –
24 | CN[C@@H]1Cc2ccccc2[C@H](c2ccc(Cl)c(Cl)c2)C1 | – | > 5 | > 5 | 7.70 | < 4.60 | 6.55 | < 4.60 | < 4.60 | pIC50 [15]: 5.28
